Source: PubChem BioAssay (several laboratories)
Most compounds without a hit are left out; they make up all but 1.1% or so of the library.
NPR2 activator: human GC-B receptor activators, primary screen, HEK293 GC-B cells, cGMP TR-FRET, EC30 CNP; Atrial natriuretic peptide receptor 2 (Homo sapiens), P20594; 0% at EC30 CNP, 100% saturating CNP; activation, % at 10 µM; actives 0.11% (n = 370,000); AID 1920062, 2024;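 active = activation at 10 µM reaching about 35% in either raw or pattern-adjusted values, limit read from the data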
Target sequence (P20594 whole entry, looked up): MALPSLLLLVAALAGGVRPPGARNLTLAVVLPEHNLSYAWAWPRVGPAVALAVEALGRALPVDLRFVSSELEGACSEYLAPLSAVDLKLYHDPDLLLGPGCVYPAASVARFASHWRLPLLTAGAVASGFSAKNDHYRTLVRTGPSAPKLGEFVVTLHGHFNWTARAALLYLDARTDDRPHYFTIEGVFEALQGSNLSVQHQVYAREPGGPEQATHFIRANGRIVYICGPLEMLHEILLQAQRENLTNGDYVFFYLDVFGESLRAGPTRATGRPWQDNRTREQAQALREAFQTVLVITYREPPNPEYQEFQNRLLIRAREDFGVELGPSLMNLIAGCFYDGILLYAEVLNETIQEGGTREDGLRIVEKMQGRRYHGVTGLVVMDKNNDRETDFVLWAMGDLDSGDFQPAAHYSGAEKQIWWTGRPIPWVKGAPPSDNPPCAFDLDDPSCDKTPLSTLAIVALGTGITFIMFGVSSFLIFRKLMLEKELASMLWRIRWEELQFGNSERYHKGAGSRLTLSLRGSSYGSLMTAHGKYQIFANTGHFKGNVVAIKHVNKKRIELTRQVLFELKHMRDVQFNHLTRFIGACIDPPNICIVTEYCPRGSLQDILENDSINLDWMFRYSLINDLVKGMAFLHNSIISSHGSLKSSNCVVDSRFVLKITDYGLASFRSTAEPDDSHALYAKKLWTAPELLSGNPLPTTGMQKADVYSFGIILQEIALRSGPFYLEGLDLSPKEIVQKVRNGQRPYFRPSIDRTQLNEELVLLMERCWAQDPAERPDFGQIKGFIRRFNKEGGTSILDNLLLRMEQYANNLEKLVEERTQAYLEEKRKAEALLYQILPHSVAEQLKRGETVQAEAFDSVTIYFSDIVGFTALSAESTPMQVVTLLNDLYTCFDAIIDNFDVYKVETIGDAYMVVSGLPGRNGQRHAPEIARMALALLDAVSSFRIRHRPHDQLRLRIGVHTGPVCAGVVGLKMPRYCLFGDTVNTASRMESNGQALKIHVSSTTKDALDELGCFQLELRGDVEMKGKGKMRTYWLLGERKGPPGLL
MT1-MMP act inh: blockers of MT1-MMP proenzyme processing, primary screen, HT1080 RFP-PRO-GFP cells, GFP/RFP fluorescence; Matrix metalloproteinase-14 (Homo sapiens), P50281; GFP/RFP ratio fluorescence, overnight; percent of plate control window, DMSO zero; GFP/RFP ratio change, % at 20 µM; actives 0.061% (n = 360,000); AID 651647, 2012;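 active = GFP/RFP ratio change of at least 30% with cell ATP level not reduced by more than half and red fluorescence within 50% of control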
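Compound: 20 µM single dose, 1% DMSO / System: HT1080 RFP-PRO-GFP cells / Controls: DMSO and RFP-L50D-GFP cell wells / Read-out basis: GFP/RFP fluorescence ratio / Schedule: overnight compound exposure at 37 °C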
SKN-1 block: suppressors of acrylamide-induced Pgst-4::GFP reporter in worms, primary screen, SKN-1 inhibitor project, whole organism, uHTS, GFP/RFP fluorescence ratio, strain VP596. C. elegans VP596 Pgst-4::GFP/RFP ratio, 24 h. inhibition, % at 21.8 µM. actives 0.49% (n = 360,000);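 active = interference check ratio from 0.5 to 1.5 plus GFP to RFP signal ratio inhibition reaching or exceeding a fixed threshold, cut at about 30% in these data, passing the limit was not always enough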
GC-A act: GC-A stimulated cGMP production enhancers – HEK293 GC-A cells, cGMP TR-FRET, EC30 ANP, primary screen. 0% at EC30 ANP, 100% saturating ANP. activation, % at 10 µM. actives 0.14% (n = 370,000). AID 1671463, 2021; in the data active = activation above about 40%
Tb MetRS inh: T. brucei MetRS inhibitors, primary screen, biochemical, luminescence; AID 624268, 2012; inhibition, % at 11.9 µM; purified T. brucei MetRS, ATP depletion, Kinase-Glo luminescence; actives 0.4% (n = 360,000);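 active = inhibition above a per-plate cutoff of the control wells' mean inhibition plus 3 SD, cut at about 5.5% in these data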;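 note: 0% = DMSO wells median and 100% = median of wells with control inhibitor compound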
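Dosing: 11.9 µM compound single dose, 0.9% DMSO; Assay system: purified T. brucei MetRS enzyme; Measured by: Kinase-Glo luciferase luminescence reporting remaining unconsumed ATP; Schedule: 15 min plus 2 h at 25 °C.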
A1 inh: caspase 3/7 activation in MEF A1-2A-BIM cells, primary screen, A1 inhibitor project, cell-based, luminescence, HTS. actives 0.066% (n = 330,000). caspase activation, % (concentration not given with the values). Caspase-Glo 3/7 luminescence, 3 h; percent of clofoctol response, vehicle zero. AID 2462, 2010;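 active = over half of replicate activation scores above 10%, or exactly half above 10 with the replicate mean above 10; inconclusive = replicate mean below 10 yet half the replicates above 10; inactive = over half of replicates below 10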
* marks the source's active call; other numbers are inactive results; ? = inconclusive; . = not tested or not shown.

SMILES	NPR2 activator	MT1-MMP act inh	SKN-1 block	GC-A act	Tb MetRS inh	A1 inh
O=C1c2ccc3c4c(ccc(c24)C(=O)N1c1ccc2ccccc2c1)CC3	-3.3	-1.8	35.1*	-3.6	-0.2	1.1
CCOc1ccc(NC(=O)CC2C(=O)N(C)C(=S)N2CCCc2ccccc2)cc1 (stereo not drawn)	-2.7	-3.7	0.2	-1.9	-0.4	0.6
O=C1C=CC(=Nc2ccc3c(c2)Cc2cc(F)ccc2-3)O1	35.3*	-0.9	-5.4	33.1	-0.5	.
COc1ccc(OC)c(-n2c(=O)c3ccccc3c3ccccc3c2=O)c1	-21.5	-2.3	13.9	-28.8	0.4	0.7
N#Cc1c(C#N)c(SSc2c(C#N)c(C#N)c(N)n2-c2ccccc2)n(-c2ccccc2)c1N	55.3*	1.4	0.3	-8.3	0.1	.
CCOc1ccc(-n2c(SCC(=O)Nc3ccc(S(=O)(=O)Nc4cc(C)nc(C)n4)cc3)nnc2-c2cccc(C)c2)cc1	1.7	.	.	-1.4	.	.
Brc1ccccc1Cn1c(-c2cscn2)nc2ccccc21	39.0*	4.8	-4.7	36.2	-1.4	-0.3
CC(=O)Nc1ccc2oc(-c3cc(F)c(F)cc3Cl)nc2c1	-8.1	7.3	12.1	57.7*	0.0	-5.2
COC(=O)[C@H](Cc1ccccc1)N(Cc1cn(Cc2ccccc2)nn1)S(=O)(=O)c1ccccc1Br	-5.5	.	.	-5.9	.	.
O=C(CSc1nc2sc3c(c2c(=O)n1-c1ccc(Cl)cc1)CCC3)Nc1ccc(C(=O)O)cc1	-0.4	.	.	0.6	.	.
FC(F)(F)c1ccc(-c2csc(-c3ccno3)n2)cc1	-6.0	-1.3	44.0*	0.3	-0.7	-2.7
O=c1[nH]nc(Cc2ccc(Cl)cc2)c2ccccc12	5.3	2.6	-2.1	6.3	0.8	0.3
C#CCNC(=O)C[C@H]1C[C@@]2(C(=O)OC)C(=C[C@H](COCc3ccccc3)O[C@@H]2C)N(CCCCCCCC)C1=O	-0.8	.	.	0.1	.	.
C(=N/N1CCN(c2ccccc2)CC1)/c1ccco1	-4.4	.	.	2.9	.	.
COc1cccc(-c2nnc(-c3ccco3)o2)c1	-5.5	-0.3	11.8	-2.5	-0.8	-0.1
CCN1CCCCC(NC(=O)c2ccc(C)cc2)C1=O (stereo not drawn)	-0.4	.	.	-1.8	.	.
CCOC(=O)[C@@]12CN(C(=O)OC(C)(C)C)CC=C1N(Cc1ccc(OC)cc1)C(=O)[C@H]2CC(=O)NCc1cccs1	-4.9	.	.	-3.0	.	.
CO/N=C/c1ccc(N2CCCC2)c([N+](=O)[O-])c1	-2.1	4.7	14.2	-1.8	0.4	0.5
Cc1ccccc1/C=C/C(=O)c1ccc([N+](=O)[O-])o1	-6.1	.	.	5.4	.	10.9*
CC(=O)CC[C@H]1CC[C@]2(CCCN(C(=O)c3ccc4ccccc4n3)C2)O1	-6.4	.	.	4.4	.	.
CC(=O)c1cccc(NC(=O)Cn2cnc(S(=O)(=O)N3CCCCC3)c2)c1	3.9	1.2	28.4	0.7	0.6	0.2
O=C(Nc1ccc(Cl)cc1)Nc1ccc(Br)cn1	-1.3	-3.3	37.1*	-2.7	-0.7	1.2
Cn1c(CC(=O)Nc2ccc(Cl)c(Cl)c2)n[nH]c1=S	-3.3	1.2	-3.1	-4.7	1.6	0.3
Cc1ccc(-c2cc(C(=O)NN=Cc3cccc(OCc4ccccc4)c3)[nH]n2)cc1C	0.1	.	.	-5.8	.	.
CCCNC(=O)C[C@H]1CC[C@H]2[C@@H](COc3ccc(NC(=O)c4cncs4)cc3C(=O)N2C)O1	6.4	.	.	0.7	.	.
SMILES	NPR2 activator	MT1-MMP act inh	SKN-1 block	GC-A act	Tb MetRS inh	A1 inh
CCC(C(=O)N(C(C)C)C(C)C)c1ccccc1 (stereo not drawn)	2.9	3.1	36.8*	0.0	-0.2	1.1
COCOCCn1cc(CN2CCS(=O)(=O)N(Cc3ccc(-c4cccc(CO)c4)cc3)C(C(C)C)C2=O)nn1 (stereo not drawn)	0.2	4.5	5.8	2.0	-1.0	.
O=C(NCc1ccccc1)C1=C[C@@H](c2ccc(Br)cc2)C[C@@H](OCc2ccc(CO)cc2)O1	5.1	1.0	12.4	-2.2	-0.1	0.0
Cc1ccnc(N/C=C(/NC(=O)c2ccccc2)C(=O)N/N=C\c2ccc(Cl)cc2)n1	2.5	-0.2	2.8	52.3*	-0.5	0.8
CCOC(=O)Cn1cc(CN2CCS(=O)(=O)N(Cc3ccc(OC)cc3)C(C(=O)OC)C2)nn1 (stereo not drawn)	2.6	.	.	-1.1	.	.
COc1ccc(C2C(C(=O)Nc3ccc(F)cc3)CCC(=O)N2c2ccc(OC)cc2)cc1 (stereo not drawn)	-4.2	.	.	-0.3	.	.
CCCOc1ccc(OCCSc2ncccn2)cc1	0.7	4.5	37.6*	8.0	-0.3	-6.9
CCOC(=O)[C@]12CCCCC/C=C\1N(CCc1ccc(Cl)cc1)C(=O)[C@H]2CC(=O)N1CCCC1	-0.3	.	.	-10.2	.	.
CC(C)(C)CC(=O)NC(=S)N1CCCCCC1	-3.0	2.2	81.2*	-3.0	-0.9	0.1
CC(C)(C)OC(=O)NCCCc1ccc2c(c1)[C@]1(CCC[C@@H](OCc3ccccc3)[C@@H]1NC(=O)CCc1ccccc1)C(=O)N2Cc1ccccc1	2.7	.	.	2.8	.	.
COc1ccc(C2CC(c3ccccc3)=NN2S(=O)(=O)c2ccc(C)cc2)c(OC)c1 (stereo not drawn)	7.3	-4.5	51.9*	-3.5	0.1	-0.6
O=[N+]([O-])c1ccc2nc(N3CCCC3)sc2c1	1.4	1.8	38.9*	0.7	-0.5	-6.1
Clc1ccc(Nc2ncnc3ccc(Br)cc23)cc1	6.3	-27.4	36.3*	4.1	0.8	0.6
Cc1c(C#N)c(O)n(CCO)c(=O)c1N=Nc1ccccc1	-2.5	5.5	39.7*	-2.1	-0.1	0.8
O=C(c1nc[nH]c1C(=O)N1CCc2ccccc2C1)N1CCc2ccccc2C1	0.2	1.0	37.7*	-0.6	0.0	-0.6
Cc1ccccc1OCC(=O)N/N=C/c1ccco1	.	-1.3	-12.0	.	-1.9	0.9
CC(C)CCNC(=O)NC(=O)COC(=O)/C=C/c1cnc2ccccc2n1	-4.1	-3.7	37.3*	-3.4	-0.7	-0.9
CCOC(=O)Cn1ccc(NC(=O)COc2ccc(F)cc2F)n1	-3.2	2.1	-2.0	41.0*	0.3	0.6
N#CC(c1ccc(Cl)cc1)c1ccc2c(C(F)(F)F)cc(C(F)(F)F)nc2n1 (stereo not drawn)	7.6	-16.9	36.7*	1.1	-0.1	0.1
